# Source: ChEMBL document CHEMBL4177648, “Benzofuran-dihydropyridine hybrids: A new class of potential bone anabolic agents” (Bioorg Med Chem, 2017)
# Activity calls are given as the source filed them. The calls are words filed in the database; no cut-off is given here.
# Legend:
# [1] = tested on: Calvarial osteoblast; experiment: Upregulation of Bmp2 mRNA levels in rat calvarial osteoblasts at 10 nM after 48 hrs by qRT-PCR analysis relative to control; type: functional
# Outline: (§1)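 Rat pup calvarial osteoblasts were treated for 48 h with compound. Total RNA was extracted with TRIzol and checked by A260 and A260/A280. qRT-PCR used 45 cycles (94 °C, 62 °C, 72 °C steps) and was normalised to GAPDH. Fold change is over untreated cells; n=5, mean ± SEM.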
# [2] = tested on: Calvarial osteoblast; experiment: Upregulation of Col1 mRNA levels in rat calvarial osteoblasts at 100 pM after 48 hrs by qRT-PCR analysis relative to control; type: functional; outline: as §1
# [3] = tested on: Calvarial osteoblast; experiment: Upregulation of Bmp2 mRNA levels in rat calvarial osteoblasts at 100 pM after 48 hrs by qRT-PCR analysis relative to control; type: functional; outline: as §1
# [4] = tested on: Calvarial osteoblast; experiment: Anabolic activity in rat calvarial osteoblasts assessed as induction of alkaline phosphatase activity at 10 nM after 48 hrs in presence of beta-glycerophosphate and ascorbic acid by p-nitrophenyl phosphate substrate based assay (reference value: 1 to 1.21); type: functional
# [5] = tested on: Calvarial osteoblast; experiment: Upregulation of BMP2 expression levels in rat calvarial osteoblasts at 100 pM after 48 hrs by Western blot analysis; type: functional, cell-based
# [6] = tested on: Calvarial osteoblast; experiment: Anabolic activity in rat calvarial osteoblasts assessed as induction of alkaline phosphatase activity at 100 uM after 48 hrs in presence of beta-glycerophosphate and ascorbic acid by p-nitrophenyl phosphate substrate based assay (reference value: 1 to 1.21); type: functional
# [7] = tested on: Rattus norvegicus; experiment: Upregulation of Runx2 mRNA in rat pup calvarial tissue at >10 mg/kg/day administered subcutaneously for 3 consecutive days by qRT-PCR analysis; type: functional, organism-based
# Outline: (§2)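 Rat pups received subcutaneous injections at the calvarial skull site of 0.1, 0.5, 1.0, 5.0, 10 or 20 mg·kg⁻¹·day⁻¹, or normal-saline vehicle, for 3 consecutive days. Calvaria were then collected, RNA was isolated with TRIzol, and Runx2 and Bmp2 were measured by qRT-PCR; n=5, mean ± SEM.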
# [8] = tested on: Calvarial osteoblast; experiment: Anabolic activity in rat calvarial osteoblasts assessed as induction of alkaline phosphatase activity at 1 pM after 48 hrs in presence of beta-glycerophosphate and ascorbic acid by p-nitrophenyl phosphate substrate based assay (reference value: 1 to 1.21); type: functional
# [9] = tested on: Rattus norvegicus; experiment: Osteogenic activity in Sprague-Dawley rat drill-hole fracture model assessed as increase in bone volume/trabecular volume at 10 mg/kg/day for 14 consecutive days by micro CT-scan analysis; type: functional, organism-based
# Outline: (§3)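 Adult female Sprague-Dawley rats (200 ± 20 g, 12 weeks) under ketamine/xylazine anaesthesia received a 0.8 mm drill-hole defect in the femoral diaphysis, 2 cm above the knee. Dosing was oral at 10 mg·kg⁻¹·day⁻¹, or gum acacia vehicle, for 14 days starting the next day. The defect was scanned by micro-CT at 18 µm voxel and 70 kV; n=6/group.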
# [10] = tested on: Rattus norvegicus; experiment: Osteogenic activity in Sprague-Dawley rat drill-hole fracture model assessed as enhanced callus regeneration of femur bone at 10 mg/kg/day by H and E staining-based analysis; type: functional, organism-based
# Outline: (§4)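 Drill-hole femur defect in female Sprague-Dawley rats with oral dosing at 10 mg·kg⁻¹·day⁻¹ or gum acacia vehicle for 14 days. Bones were decalcified in EDTA and the callus at the defect site was stained with H&E; n=6/group.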
# [11] = tested on: Calvarial osteoblast; experiment: Upregulation of Osx mRNA levels in rat calvarial osteoblasts at 100 pM after 48 hrs by qRT-PCR analysis relative to control; type: functional; outline: as §1
# [12] = tested on: Rattus norvegicus; experiment: Upregulation of Bmp2 mRNA in rat pup calvarial tissue at >10 mg/kg/day administered subcutaneously for 3 consecutive days by qRT-PCR analysis; type: functional, organism-based; outline: as §2
# [13] = tested on: Calvarial osteoblast; experiment: Cytotoxicity against rat calvarial osteoblasts at 0.000001 uM to 1 uM after 48 hrs by MTT assay; type: cell-based; conditions: 1 pM
# Outline: (§5)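 Primary osteoblasts from calvaria of 1–2-day-old rat pups, released by sequential dispase/collagenase P digestion and grown in α-MEM with 10% FCS to 70–80% confluence. Seeded at 2000 cells/well and treated with 1 pM to 100 µM for 48 h in differentiation medium (10 mM β-glycerophosphate, 50 µg/mL ascorbic acid). Viability read by MTT against untreated control; n=8, mean ± SEM.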
# [14] = tested on: Calvarial osteoblast; experiment: Upregulation of Col1 mRNA levels in rat calvarial osteoblasts at 10 nM after 48 hrs by qRT-PCR analysis relative to control; type: functional; outline: as §1
# [15] = tested on: Calvarial osteoblast; experiment: Upregulation of Bmp2 expression levels in rat calvarial osteoblasts at 100 pM after 48 hrs by ELISA; type: functional, cell-based
# Outline: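 Calvarial osteoblasts were seeded at 5×10^3 cells/well and treated 48 h at 100 pM in α-MEM with 1% charcoal-stripped FCS. BMP2 in the culture supernatant was measured by sandwich ELISA, with OD read at 450 nm.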
# [16] = tested on: Calvarial osteoblast; experiment: Upregulation of RUNX2 expression levels in rat calvarial osteoblasts at 100 pM after 48 hrs by Western blot analysis; type: functional, cell-based
# [17] = tested on: Rattus norvegicus; experiment: Upregulation of Runx2 mRNA in rat pup calvarial tissue at 1 to 10 mg/kg/day administered subcutaneously for 3 consecutive days by qRT-PCR analysis; type: functional, organism-based; outline: as §2
# [18] = tested on: Rattus norvegicus; experiment: Osteogenic activity in Sprague-Dawley rat drill-hole fracture model assessed as increase in mineral deposition at 10 mg/kg/day by calcein labeling-based confocal microscopy analysis
# [19] = tested on: Rattus norvegicus; experiment: Hepatotoxicity in Sprague-Dawley rat drill-hole fracture model assessed as morphological alterations at 10 mg/kg, po qd for 14 days by haematoxylin and eosin staining-based microscopic analysis; type: toxicity, organism-based; conditions: in vivo, 336 h
# Outline: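 From the next day they were dosed orally for 14 days, 6 per group, with vehicle gum acacia in water. Livers were collected at the end, cut into 5 µm paraffin sections, dewaxed, stained with H&E and examined by light microscopy.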
# [20] = tested on: Rattus norvegicus; experiment: Osteogenic activity in Sprague-Dawley rat drill-hole fracture model assessed as bone formation at 10 mg/kg/day by H and E staining-based analysis relative to control; type: functional, organism-based; outline: as §4
# [21] = tested on: Calvarial osteoblast; experiment: Cytotoxicity against rat calvarial osteoblasts at 100 uM after 48 hrs by MTT assay; type: cell-based; outline: as §5
# [22] = tested on: Calvarial osteoblast; experiment: Upregulation of COL1 expression levels in rat calvarial osteoblasts at 100 pM after 48 hrs by Western blot analysis; type: functional, cell-based
# [23] = tested on: Rattus norvegicus; experiment: Osteogenic activity in Sprague-Dawley rat drill-hole fracture model assessed as increase in trabecular thickness at 10 mg/kg/day for 14 consecutive days by micro CT-scan analysis; type: functional, organism-based; outline: as §3
# [24] = tested on: Rattus norvegicus; experiment: Upregulation of Bmp2 mRNA in rat pup calvarial tissue at 1 to 10 mg/kg/day administered subcutaneously for 3 consecutive days by qRT-PCR analysis; type: functional, organism-based; outline: as §2
# [25] = tested on: Rattus norvegicus; experiment: Osteogenic activity in Sprague-Dawley rat drill-hole fracture model assessed as enhanced callus regeneration of femur bone at 10 mg/kg/day by calcein labeling based confocal microscopic method; type: functional
# Outline: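 Drill-hole femur defect in female Sprague-Dawley rats with oral dosing at 10 mg·kg⁻¹·day⁻¹ for 14 days. Calcein (20 mg/kg i.p.) was given 2 days before autopsy. Acrylic-embedded 50 µm bone sections were imaged by confocal microscopy, and mean calcein intensity per pixel was quantified at the defect; n=6/group.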
# [26] = tested on: Calvarial osteoblast; experiment: Anabolic activity in rat calvarial osteoblasts assessed as induction of alkaline phosphatase activity at 1 uM after 48 hrs in presence of beta-glycerophosphate and ascorbic acid by p-nitrophenyl phosphate substrate based assay (reference value: 1 to 1.21); type: functional
# [27] = tested on: Rattus norvegicus; experiment: Osteogenic activity in Sprague-Dawley rat drill-hole fracture model assessed as increase in Bmp2 expression levels at 10 mg/kg/day by qRT-PCR analysis; type: functional, organism-based
# [28] = tested on: Calvarial osteoblast; experiment: Anabolic activity in rat calvarial osteoblasts assessed as induction of alkaline phosphatase activity after 48 hrs in presence of beta-glycerophosphate and ascorbic acid by p-nitrophenyl phosphate substrate based assay; type: functional, cell-based
# [29] = tested on: Calvarial osteoblast; experiment: Anabolic activity in rat calvarial osteoblasts assessed as induction of alkaline phosphatase activity at 100 pM after 48 hrs in presence of beta-glycerophosphate and ascorbic acid by p-nitrophenyl phosphate substrate based assay (reference value: 1 to 1.21); type: functional
# [30] = tested on: Calvarial osteoblast; experiment: Upregulation of Runx2 mRNA levels in rat calvarial osteoblasts at 10 nM after 48 hrs by qRT-PCR analysis relative to control; type: functional; outline: as §1
# [31] = tested on: Calvarial osteoblast; experiment: Induction of mineralization in rat calvarial osteoblasts at 0.1 nM to 10 nM after 21 days by Alizarin-red dye based assay; type: functional, cell-based
# Outline: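 Rat pup calvarial osteoblasts were seeded at 1×10^4 cells/well in differentiation medium with compound. Medium was changed every other day for 21 days. Cells were fixed in 4% paraformaldehyde and stained with 40 mM Alizarin red (pH 4.5). Stain was extracted with 10% acetic acid, heated to 85 °C, and neutralised with NH4OH. Absorbance was read at 405 nm.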
# [32] = tested on: Calvarial osteoblast; experiment: Upregulation of Runx2 mRNA levels in rat calvarial osteoblasts at 100 pM after 48 hrs by qRT-PCR analysis relative to control; type: functional; outline: as §1
# [33] = tested on: Rattus norvegicus; experiment: Osteogenic activity in Sprague-Dawley rat drill-hole fracture model assessed as increase in trabecular number at 10 mg/kg/day for 14 consecutive days by micro CT-scan analysis; type: functional, organism-based; outline: as §3
# [34] = tested on: Rattus norvegicus; experiment: Osteogenic activity in Sprague-Dawley rat drill-hole fracture model assessed as increase in connection density at 10 mg/kg/day for 14 consecutive days by micro CT-scan analysis; type: functional, organism-based; outline: as §3
# [35] = tested on: Calvarial osteoblast; experiment: Upregulation of ALP mRNA levels in rat calvarial osteoblasts at 100 pM after 48 hrs by qRT-PCR analysis relative to control; type: functional; outline: as §1
smiles,measurement,setting,value
CCOC(=O)C1=C(C)NC2=C(C(=O)CCC2)C1c1cc(C(C)CC)c2oc(C(=O)c3ccc(C)cc3)cc2c1 (stereo not given),fold change (FC),[1],3.1
same,fold change (FC),[2],5
same,fold change (FC),[3],4.5
same,OD,[4],1.19
same,Activity,[5],Active
same,OD,[6],0.36
same,Activity,[7],inactive
same,OD,[8],1.14
same,Activity,[9],Active
same,Activity,[10],Active
same,fold change (FC),[11],3.7
same,Activity,[12],inactive
same,Activity,[13],Non-Toxic
same,fold change (FC),[14],3.7
same,Activity,[15],Active
same,Activity,[16],Active
same,Activity,[17],Active
same,Activity,[18],Active
same,Activity,[19],Non-Toxic
same,Activity,[20],Active
same,Activity,[21],Toxic
same,Activity,[22],Active
same,Activity,[23],Active
same,Activity,[24],Active
same,Activity,[25],40%
same,OD,[26],1.16
same,Activity,[27],Active
same,EC50,[28],0.1 nM
same,OD,[29],1.32
same,fold change (FC),[30],3.4
same,Activity,[31],Active
same,fold change (FC),[32],3.9
same,Activity,[33],Active
same,Activity,[34],Active
same,fold change (FC),[35],4.5
